Compound activity (PubChem)
PREPL inhibitor = inhibits the human prolyl oligopeptidase-like enzyme; recombinant PREPL, fluorescence polarization activity-based probe; inhibition, % at 5.96 µM; 0.68% of 320,000 active; in the data active = inhibition above about 43%
ZTA DNA inh = blocks Epstein-Barr virus ZTA, an EBNA-1 counter-screen; P03206; ZTA-DNA binding, fluorescence polarization; inhibition, % at 11 µM; 0.15% of 320,000 active; in the data active = inhibition above about 33%
Target sequence (P03206 whole entry, looked up): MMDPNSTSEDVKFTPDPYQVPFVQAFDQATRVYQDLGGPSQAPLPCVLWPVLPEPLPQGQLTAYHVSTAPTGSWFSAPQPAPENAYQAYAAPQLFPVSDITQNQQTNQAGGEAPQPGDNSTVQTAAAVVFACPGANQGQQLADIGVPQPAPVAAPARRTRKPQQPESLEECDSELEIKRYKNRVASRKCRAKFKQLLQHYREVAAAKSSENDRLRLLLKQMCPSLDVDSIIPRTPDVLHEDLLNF
UBC13 polyUb = human UBC13 polyubiquitination inhibition. 0.47% of 330,000 active. inhibition, % at 20 µM. P61088. UBC13 polyubiquitin chain formation, TR-FRET; in the data active = inhibition above about 45%, passing the limit was not always enough
Target sequence (P61088 whole entry, looked up): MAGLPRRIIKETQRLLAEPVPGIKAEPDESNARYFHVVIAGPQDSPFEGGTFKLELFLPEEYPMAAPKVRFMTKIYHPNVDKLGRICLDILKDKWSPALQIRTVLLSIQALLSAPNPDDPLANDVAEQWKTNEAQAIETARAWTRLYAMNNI
EBNA-1 inh = blocks EBNA-1 binding to DNA; EBNA-1 DNA binding, fluorescence polarization; 0.34% of 300,000 active; inhibition, % at 14.8 µM; in the data active = inhibition above about 28%
Apaf-1 inh = inhibitors of human Apaf-1 apoptosome; reconstituted apoptosome caspase-3 activity, DEVD-Rh110 fluorescence; inhibition, % at 20 µM; 0.71% of 330,000 active; active = inhibition of at least 40% at 20 µM
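Material: reconstituted apoptosome with Apaf-1, cytochrome c, caspase-9, procaspase-3, dATP. Technique: Rh110 fluorescence intensity. Buffer or medium: pH 7.5 Hepes buffer with CHAPS, BSA, DTT. Times: 30 min plus 50 min, RT.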
Numbers stand for hits; i = inactive; nt = no result shown. The list is not random: actives were taken first. Their share in the collection is about 1.7%.

SMILES	PREPL inhibitor	ZTA DNA inh	UBC13 polyUb	EBNA-1 inh	Apaf-1 inh
CN1CCN(c2ccccc2NC(=O)c2ccc(-c3ccc(Cl)c(Cl)c3)o2)CC1	i	i	i	i	46.0
Cc1ccnc(NS(=O)(=O)c2ccc(NC(=O)/C=C/c3cccs3)cc2)n1	i	i	i	i	i
Cc1ccc(Nc2nc(-c3ccc(S(=O)(=O)N4CCOCC4)cc3)cs2)cc1Cl	i	i	i	30.7	i
C#CCOCCOCCOCCNc1nc(N2CCN(C(=O)[C@H]([C@@H](C)CC)n3cc([C@@H](N)CC(C)C)nn3)CC2)nc(N2CCN(C(=O)[C@H](CCCCN)n3cc([C@@H](N)CC(C)C)nn3)CC2)n1	i	i	54.9	i	i
O=C(CN1C(=O)c2cccc3cccc(c23)C1=O)NCCCO	i	i	i	i	i
COc1ccc(/C=N/NC(=O)c2ccc(Br)cc2)cc1Cn1cc(Cl)cn1	i	i	i	32	i
COc1cc2c3nnc(-c4ccc(F)cc4)c-3cn(Cc3cccc(C)c3)c2cc1OC	i	i	79	i	53
C/C(=C\c1ccccc1)C1Nc2cccc3cccc(c23)N1	i	i	i	nt	41
Cc1oc2c(c(C)cc3oc(=O)c(CC(=O)N[C@@H](CCCNC(N)=O)C(=O)O)c(C)c32)c1C	i	i	i	i	i
C#CCOCCOCCOCCNc1nc(N2CCN(C(=O)Cn3cc(CCCCN)nn3)CC2)nc(N2CCN(C(=O)[C@H]([C@@H](C)CC)n3cc(CCCCN)nn3)CC2)n1	i	i	i	i	i
O=C(c1ccccc1)[C@@H]1[C@@H](C(=O)c2ccc(F)cc2)[C@@]2(C(=O)Nc3ccccc32)[C@H]2c3ccccc3C=CN12	i	i	i	i	64
CC(C)N1CCC2(CC1)C(C#N)=C(N)NC(S)=C2C#N	49	i	i	i	i
COc1cccc(C(=O)O/N=C(\N)c2ccccn2)c1	i	i	i	i	i
Cc1cccc2cc(C(c3nnnn3CC3CCCO3)N3CCc4ccccc4C3)c(=O)[nH]c12 (stereo not given)	i	i	i	i	79
COc1ccc(N2CCCn3c2nc2c3c(=O)n(Cc3ccc(C)cc3)c(=O)n2C)c(OC)c1	i	i	i	i	i
O=C(CNS(=O)(=O)c1cccc(Cl)c1)Nc1ccc(-c2nc3ccccc3s2)cc1	i	i	i	55	i
Cc1oc2c(c1C(=O)NCc1cccnc1)C(=O)c1ccccc1C2=O	i	i	i	i	86
CN(C)CCCN(C(=O)c1cc2cc([N+](=O)[O-])ccc2s1)c1nc2cc3c(cc2s1)OCCO3	i	i	73	i	i
Cc1ccc(-n2nc3ccc(N)cc3n2)cc1	i	i	i	i	82
COc1ccc(C(CNC(=O)C(C)Oc2ccc(Br)cc2)N2CCOCC2)cc1 (stereo not given)	i	i	i	i	i
O=C(Cn1cnc2ccccc2c1=O)N1CCN(c2ccc(F)cc2)CC1	i	i	i	i	i
C#CCn1c(=NC(=O)c2sc3ccccc3c2Cl)sc2cc(S(N)(=O)=O)ccc21	i	i	nt	35.1	nt
CC(C)c1ccc(-n2nc3ccc(N)cc3n2)cc1	i	i	i	i	63
O=C1c2ccccc2C(=O)C1(O)O	i	i	i	nt	68
O=C(N/N=C/c1cccs1)c1cccc(NC(=O)c2ccc(Cl)cc2)c1	i	i	i	59	i
SMILES	PREPL inhibitor	ZTA DNA inh	UBC13 polyUb	EBNA-1 inh	Apaf-1 inh
CC/C(=N/NS(=O)(=O)c1ccc(Cl)cc1)c1ccc(O)cc1	i	i	i	i	i
Cc1ccc(NC(=O)CN2C(=O)N/C(=C/c3ccc(N4CCOCC4)cc3)C2=O)cc1	i	i	i	i	i
O=C(CCCOc1ccccc1)Nc1ccc(S(=O)(=O)N2CCOCC2)cc1	i	i	i	i	i
Cc1ccc2[nH]c3c(N4CCc5ccccc5C4)ncnc3c2c1	46	i	i	i	i
COc1ccc(C2c3ccc4ccccc4c3Oc3ncn(CCN4CCOCC4)c(=N)c32)cc1 (stereo not given)	44	i	i	i	i
CN(C)N1C(N)=C(C#N)C(c2ccc(F)cc2)C2=C1CCCC2=O (stereo not given)	i	i	i	i	i
CCOc1ccc(NC(=O)CN(C)C(=O)c2ccccc2OCc2c(C)noc2C)cc1OCC	i	i	i	i	57
O=C(CN1CCN(Cc2ccccc2)CC1)Nc1ccc([N+](=O)[O-])cc1C(=O)Nc1ccccc1F	43.1	i	i	i	i
CN1CCc2c(sc(NC(=O)c3ccc(C(=O)c4ccccc4)cc3)c2C(N)=O)C1	i	i	i	i	44
O=C(NC1CCCC1)c1ccc2c(c1)N(Cc1ccccc1)CCS2	i	i	i	i	i
CCn1c(SCC(=O)Nc2ccc(N(C)C)cc2)nnc1C1CC1	i	i	i	i	i
CCCCc1nc(N2CCN(C(=O)c3ccco3)CC2)c(C#N)c2c1CCCC2	i	i	i	i	42
Cc1nn(-c2ccccc2)c(N)c1N=Nc1ccc2ccccc2c1	i	i	i	i	i
CCCN(CC(=O)Nc1ccccc1OC)C(=O)c1cc(S(=O)(=O)NCc2ccccc2)ccc1C	i	i	i	i	62
CC(C)CCN(C(=O)Cc1ccc(Cl)c(Cl)c1)c1c(N)n(Cc2ccccc2)c(=O)[nH]c1=O	i	i	i	i	i
CC1CCN(CCCNC(=O)c2cc3c(s2)-c2ccccc2OC3)CC1	i	i	i	i	i
Oc1c(Cl)cc(Cl)cc1Sc1cc(Cl)cc(Cl)c1O	48	i	i	i	i
COC(=O)c1c(C)[nH]c(O)c1C=Nc1ccc(C(C)C)cc1	47	i	i	i	i
CCOC(=O)c1c(C)noc1-c1ccco1	i	i	i	i	i
O=C(CN(Cc1ccccc1)S(=O)(=O)c1ccc(Br)cc1)NCC1CCCO1 (stereo not given)	i	i	i	i	i
Cc1ccc(-n2nc(C)c(C(=O)O)n2)c(C)c1	i	i	i	i	i
Cc1cc(C)c2c(N)c(-c3nnc(SCc4ccc(Cl)cc4)n3C)sc2n1	i	i	i	i	i
CCOc1ccccc1Nc1nc(-c2sc(NC(=O)c3ccccc3)nc2C)cs1	i	i	69	i	i
Cc1ccc(/C=c2\sc3n(c2=O)CN(c2cccc(Br)c2)CN=3)o1	i	i	i	i	i
N#Cc1c(N)sc(=S)c2c1CCN(Cc1ccccc1)C2	74	i	i	i	96
SMILES	PREPL inhibitor	ZTA DNA inh	UBC13 polyUb	EBNA-1 inh	Apaf-1 inh
Oc1ccccc1NCC(O)Cn1ccc2ccccc21 (stereo not given)	45	i	i	i	i
C#CCOCCOCCOCCNc1nc(N2CCN(C(=O)CCCCCCCCCCNC(=O)[C@H]([C@@H](C)CC)n3cc(CCCCCN)nn3)CC2)nc(N2CCN(C(=O)CCCCCCCCCCNC(=O)[C@@H]([C@H](C)CC)n3cc(CCCCCN)nn3)CC2)n1	59	65	123	i	78
O=C(Nc1ccc(Oc2ccccc2)cc1)C1CCN(c2c3c(nc4ncnn24)CCC3)CC1	i	i	i	i	41
Cc1ccccc1NC(=O)CN1C(=O)N/C(=C\c2ccc(N3CCOCC3)c(F)c2)C1=O	i	i	i	56	i
O=C(Nc1ccc2nc(-c3ccco3)c(-c3ccco3)nc2c1)N1CCCCCC1	75.0	40.9	i	i	57.3
Cc1sc(NC(=S)NC(=O)c2ccccc2)c(C#N)c1C	i	i	i	i	i
CCCc1ccc2oc(C(=O)N3CCNC(=O)C3CC(=O)OC)c(C)c2c1 (stereo not given)	i	i	i	i	i
COc1ccc(C2=CSC3=NCCN23)cc1F	i	i	i	i	i
CCN(CC)CCOC(=O)c1ccc(NC(=O)CCCN2C(=O)/C(=C\c3cccs3)SC2=S)cc1	i	i	i	i	59.9
CCn1c2ccccc2c2nc3cc(OC)c(OC)cc3nc21	i	i	i	i	i
